This is an account of results in ChEMBL document CHEMBL3784941, “Rational Design, Synthesis, and Preliminary Structure-Activity Relationships of α-Substituted-2-Phenylcyclopropane Carboxylic Acids as Inhibitors of Salmonella typhimurium O-Acetylserine Sulfhydrylase” (J Med Chem, 2016).

Data set [1] can be described thus: Binding affinity to recombinant Salmonella typhimurium His6-tagged OASS-A expressed in Escherichia coli by fluorimetric titration method. More on the design: species or system Salmonella enterica subsp. enterica serovar Typhimurium. The gist of the method:
(§1)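 OASS coenzyme fluorescence titrated with ligand. Conditions were 0.5−1.0 μM enzyme in 100 mM Hepes, pH 7.0, at 20 °C. Excitation was at 412 nm and the emission spectra were recorded. Intensity at 500 nm, minus the ligand-free signal, was fitted to a single-site binding isotherm to give Kdiss.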

Data set [2] is described as follows: Binding affinity to recombinant Salmonella typhimurium His10-tagged OASS-B expressed in Escherichia coli by fluorimetric titration method. More on the design: species or system Salmonella enterica subsp. enterica serovar Typhimurium. The essentials:
as §1

The nature of data set [3]: Inhibition of recombinant Salmonella typhimurium His10-tagged OASS-B expressed in Escherichia coli using OAS as substrate by discontinuous assay. On the set-up: species or system Salmonella enterica subsp. enterica serovar Typhimurium.
Data set [4] can be described thus: Inhibition of recombinant Salmonella typhimurium His6-tagged OASS-A expressed in Escherichia coli using OAS as substrate by discontinuous assay. More on the design: species or system Salmonella enterica subsp. enterica serovar Typhimurium.
A short description of data set [5]: Solubility in 100 mM HEPES buffer at pH 7 containing 1% DMSO at >20 uM at 20 degC. The data set is classed as physicochemical.
Data set [6] deals with Salmonella enterica subsp. enterica serovar Typhimurium. Briefly: Binding affinity to recombinant Salmonella typhimurium His6-tagged OASS-A expressed in Escherichia coli at <20 uM by fluorimetric titration method. The gist of the method: as §1

Usually pKd stands for the negative decadic logarithm of the Kd, by convention in mol/L. One may read the pIC50 as the negative decadic logarithm of the IC50, by convention in mol/L.

pIC50, pKd: −log10 of the molar value. The source made the active and inactive calls. The rule behind the calls is not given here. Bounds are passed on as bounds.

On to `CC[C@@]1(C(=O)O)C[C@H]1c1ccccc1`, for which the negative-log Kd (pKd) is 4.92 in data set [1] and 3.07 in data set [2].

As to `Cc1ccc(C[C@@]2(C(=O)O)C[C@H]2c2ccccc2)cc1`, the pKd in data set [1] is 7.55; in data set [2], 6.31.

Consider `O=C(O)[C@H]1C[C@@H]1c1ccccc1` (relative stereo), for which the pKd in data set [1] is 5.04; in data set [2], 3.83.

For the molecule `O=C(O)[C@@]1(Cc2ccc(Cl)cc2)C[C@@H]1c1ccccc1`, the pKd was 4.08 in data set [1] and 3.82 in data set [2]. For the same molecule, the pIC50 in data set [3] is 4.32; in data set [4], 4.85.

On to H-MNLNI-OH, for which the negative-log Kd (pKd) in data set [1] was 3.92; in data set [2], 2.52.

Regarding `O=C(O)[C@]1(Cc2ccccc2)C[C@H]1c1ccccc1`, the values for the negative logarithm of the Kd (pKd) in data set [1] and in data set [2] were 7.17 and 5.78, respectively.

For `Cc1ccc(C[C@]2(C(=O)O)C[C@@H]2c2ccccc2)cc1` (racemic), the results for the negative-log Kd (pKd) in data set [1] and in data set [2] were 7.11 and 5.92, respectively.

Consider `CCOC(=O)[C@@]1(Cc2ccccc2)C[C@@H]1c1ccccc1` (relative stereo), for which the solubility entry in data set [5] is given as “Insoluble”. Also, the result in data set [6] was inactive.

`Cc1ccc(C[C@]2(C(=O)O)C[C@@H]2c2ccccc2)cc1`: the values for the pKd in data set [1] and in data set [2] were 4.09 and 3.92, respectively.

For `O=C(O)[C@@]1(CCc2ccccc2)C[C@@H]1c1ccccc1` (relative stereo), the pKd in data set [1] was 4.85; in data set [2] it was 4.57.

In the case of `CC[C@]1(C(=O)O)C[C@@H]1c1ccccc1` (racemic), the values for the negative logarithm of the Kd (pKd) in data set [1] and in data set [2] were 4.82 and 3.14, respectively.

As to `O=C(O)[C@@]1(Cc2ccc(Cl)cc2)C[C@@H]1c1ccccc1` (racemic), the negative-log Kd (pKd) in data set [1] was 6.81; in data set [2], 6.12.

As for `O=C(O)[C@@]1(Cc2ccccc2)C[C@@H]1c1ccccc1`, the pKd in data set [1] was 4.30; in data set [2], 3.71.

For `O=C(O)[C@]1(Cc2ccc(Cl)cc2)C[C@H]1c1ccccc1`, the pKd is 7.27 in data set [1] and 6.38 in data set [2]. Also, the pIC50 was 6.30 in data set [3] and 7.00 in data set [4].

Take `CC[C@]1(C(=O)O)C[C@@H]1c1ccccc1`: the values for the pKd in data set [1] and in data set [2] were 2.92 and under 2.70, respectively.

On to `O=C(O)[C@@]1(Cc2ccccc2)C[C@@H]1c1ccccc1` (racemic), for which the pKd in data set [1] was 6.70; in data set [2], 5.39.
